From ChEMBL document CHEMBL4311940, “Design, Synthesis, and Biological Evaluation of 4-Methyl Quinazoline Derivatives as Anticancer Agents Simultaneously Targeting Phosphoinositide 3-Kinases and Histone Deacetylases” (J Med Chem, 2019)
Active and inactive are the calls of the source. No cut-off for these calls is given here.

How the values were obtained:
HCT-116 [1] = experiment: Antiproliferative activity against human HCT116 cells after 96 hrs by MTT assay; format: functional, cell-based; settings: HCT-116, 96 h
Histone deacetylase 1 = Histone deacetylase 1 (Homo sapiens, UniProt Q13547); experiment: Inhibition of recombinant C-terminal His/FLAG-tagged HDAC1 (unknown origin) expressed in baculovirus infected Sf9 insect cells using Ac-peptide as substrate preincubated for 15 mins followed by substrate addition and measured after 1 hr
Chain of Histone deacetylase 1 (Q13547 whole entry, canonical isoform): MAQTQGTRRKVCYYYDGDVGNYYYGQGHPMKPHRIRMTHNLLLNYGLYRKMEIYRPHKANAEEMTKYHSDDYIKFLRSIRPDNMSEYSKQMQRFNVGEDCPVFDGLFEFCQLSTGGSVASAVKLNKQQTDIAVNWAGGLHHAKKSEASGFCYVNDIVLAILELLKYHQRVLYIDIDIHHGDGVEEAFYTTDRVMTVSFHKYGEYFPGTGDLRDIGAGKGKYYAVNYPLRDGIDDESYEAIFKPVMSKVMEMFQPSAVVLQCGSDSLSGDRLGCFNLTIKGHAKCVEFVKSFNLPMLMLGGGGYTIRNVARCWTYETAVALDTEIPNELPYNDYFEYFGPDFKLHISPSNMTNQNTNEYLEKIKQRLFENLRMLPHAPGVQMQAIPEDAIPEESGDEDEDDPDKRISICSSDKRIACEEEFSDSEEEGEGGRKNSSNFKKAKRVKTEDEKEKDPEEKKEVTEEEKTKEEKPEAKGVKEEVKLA

[2] = biological target: Phosphatidylinositol 4,5-bisphosphate 3-kinase catalytic subunit alpha isoform (Homo sapiens, UniProt P42336); experiment: Inhibition of recombinant human PI3Kalpha using PIP2 as substrate incubated for 1 hr by kinase-glo assay
Chain of Phosphatidylinositol 4,5-bisphosphate 3-kinase catalytic subunit alpha isoform (P42336 whole entry, canonical isoform): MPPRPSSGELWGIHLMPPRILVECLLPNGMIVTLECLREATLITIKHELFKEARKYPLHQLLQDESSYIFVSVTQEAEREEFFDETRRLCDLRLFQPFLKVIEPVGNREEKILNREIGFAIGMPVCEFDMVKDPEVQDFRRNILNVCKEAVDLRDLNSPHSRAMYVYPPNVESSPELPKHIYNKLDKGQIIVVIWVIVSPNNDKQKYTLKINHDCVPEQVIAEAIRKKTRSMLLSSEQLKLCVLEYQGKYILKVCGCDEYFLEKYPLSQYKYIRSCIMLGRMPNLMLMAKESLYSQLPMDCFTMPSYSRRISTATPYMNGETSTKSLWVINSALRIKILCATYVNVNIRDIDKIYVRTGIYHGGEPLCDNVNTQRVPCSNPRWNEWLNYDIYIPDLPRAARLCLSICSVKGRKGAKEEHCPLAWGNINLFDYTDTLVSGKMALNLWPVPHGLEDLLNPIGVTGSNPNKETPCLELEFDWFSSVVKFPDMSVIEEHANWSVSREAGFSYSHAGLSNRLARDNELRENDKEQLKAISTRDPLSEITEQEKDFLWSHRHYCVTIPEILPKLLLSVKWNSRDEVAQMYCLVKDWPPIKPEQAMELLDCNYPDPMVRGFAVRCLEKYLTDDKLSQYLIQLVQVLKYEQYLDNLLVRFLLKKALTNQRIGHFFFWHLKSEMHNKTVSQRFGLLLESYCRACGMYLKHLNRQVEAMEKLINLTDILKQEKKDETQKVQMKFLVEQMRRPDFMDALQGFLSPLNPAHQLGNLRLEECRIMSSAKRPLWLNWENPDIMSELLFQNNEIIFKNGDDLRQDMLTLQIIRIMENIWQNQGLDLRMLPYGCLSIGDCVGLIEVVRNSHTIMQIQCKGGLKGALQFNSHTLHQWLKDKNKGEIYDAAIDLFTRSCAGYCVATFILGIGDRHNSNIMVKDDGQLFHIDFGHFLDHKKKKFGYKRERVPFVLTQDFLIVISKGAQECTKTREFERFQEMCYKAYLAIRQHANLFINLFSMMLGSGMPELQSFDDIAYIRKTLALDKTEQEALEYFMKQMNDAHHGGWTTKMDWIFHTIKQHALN

HCT-116 [3] = experiment: Induction of apoptosis in human HCT116 cells assessed as live cells at 500 nM after 48 hrs by Annexin V-FITC/propidium iodide staining-based flow cytometric analysis (reference value: 89.6%); format: functional
HCT-116 [4] = experiment: Induction of apoptosis in human HCT116 cells assessed as early apoptotic cells at 500 nM after 48 hrs by Annexin V-FITC/propidium iodide staining-based flow cytometric analysis (reference value: 1.33%); format: functional
HCT-116 [5] = experiment: Induction of apoptosis in human HCT116 cells assessed as late apoptotic cells at 500 nM after 48 hrs by Annexin V-FITC/propidium iodide staining-based flow cytometric analysis (reference value: 3.87%); format: functional
HCT-116 [6] = experiment: Induction of apoptosis in human HCT116 cells assessed as necrotic cells at 500 nM after 48 hrs by Annexin V-FITC/propidium iodide staining-based flow cytometric analysis (reference value: 5.23%); format: functional
HCT-116 [7] = experiment: Induction of cell cycle arrest in human HCT116 cells assessed as accumulation at G2/M phase at 500 nM after 24 hrs by propidium iodide/RNase staining-based FACS analysis; format: functional
Outline: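 HCT116 cells cultured overnight in 6-well plates, exposed to compound at various concentrations for 24 h; FxCycle PI/RNase staining and flow cytometry for cell cycle phase distribution.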

THP-1 = experiment: Antiproliferative activity against human THP1 cells after 96 hrs by MTT assay; format: functional, cell-based; settings: THP-1, 96 h
K562 = experiment: Antiproliferative activity against human K562 cells after 96 hrs by MTT assay; format: functional, cell-based; settings: K562, 96 h
MCF7 = experiment: Antiproliferative activity against human MCF7 cells after 96 hrs by MTT assay; format: functional, cell-based; settings: MCF7, 96 h
MDA-MB-453 = experiment: Antiproliferative activity against human MDA-MB-453 cells after 96 hrs by MTT assay; format: functional, cell-based; settings: MDA-MB-453, 96 h
HCT-8 = experiment: Antiproliferative activity against human HCT8 cells after 96 hrs by MTT assay; format: functional, cell-based; settings: HCT-8, 96 h
U-87 MG = experiment: Antiproliferative activity against human U87 cells after 96 hrs by MTT assay; format: functional, cell-based, U-87MG ATCC
NCI-H460 = experiment: Antiproliferative activity against human NCI-H460 cells after 96 hrs by MTT assay; format: functional, cell-based; settings: NCI-H460, 96 h
NCI-H1299 = experiment: Antiproliferative activity against human NCI-H1299 cells after 96 hrs by MTT assay; format: functional, cell-based; settings: NCI-H1299, 96 h
Capan-2 = experiment: Antiproliferative activity against human Capan2 cells after 96 hrs by MTT assay; format: functional, cell-based; settings: Capan-2, 96 h
SW1990 = experiment: Antiproliferative activity against human SW1990 cells after 96 hrs by MTT assay; format: functional, cell-based; settings: SW1990, 96 h
DU-145 = experiment: Antiproliferative activity against human DU145 cells after 96 hrs by MTT assay; format: functional, cell-based; settings: DU-145, 96 h
HGC-27 = experiment: Antiproliferative activity against human HGC27 cells after 96 hrs by MTT assay; format: functional, cell-based; settings: HGC-27, 96 h
HepG2 = experiment: Antiproliferative activity against human HepG2 cells after 96 hrs by MTT assay; format: functional, cell-based; settings: HepG2, 96 h
Huh-7 = experiment: Antiproliferative activity against human HuH7 cells after 96 hrs by MTT assay; format: functional, cell-based; settings: Huh-7, 96 h
Bel-7402 = experiment: Antiproliferative activity against human Bel7402 cells after 96 hrs by MTT assay; format: functional, cell-based; settings: Bel-7402, 96 h
HCT-116 [8] = experiment: Potency index, ratio of IC50 for SAHA to test compound IC50 for human HCT116 cells; format: functional

Row | Compound | IC50 (HCT-116 [1]) [nM] | IC50 (Histone deacetylase 1) [nM] | IC50 [2] [nM] | further results
1 | COc1ncc(-c2cc(OCCCCCCCCC(=O)NO)c3ncnc(C)c3c2)cc1F | 580 | 2.2 | 116 | –
2 | COc1ncc(-c2cc(OCCCCCCCC(=O)NO)c3ncnc(C)c3c2)cc1F | 1400 | 3.3 | 54 | –
3 | COc1ncc(-c2cc(OCCNc3ncc(C(=O)NO)cn3)c3ncnc(C)c3c2)cc1F | 4600 | 5.3 | 43 | –
4 | COc1ncc(-c2cc(OCCCCCCCC(=O)NO)c3ncnc(C)c3c2)cc1NS(C)(=O)=O | 3400 | 2.1 | 3.9 | –
5 | COc1ccc(-c2cc(OCCCCC(=O)NO)c3ncnc(C)c3c2)cn1 | 1400 | 84 | 51 | –
6 | COc1ncc(-c2cc(OCCCCCCC(=O)NO)c3ncnc(C)c3c2)cc1NS(=O)(=O)c1ccc(F)cc1F | 7200 | 6.3 | 0.69 | –
7 | CCN(CCOc1cc(-c2cnc(OC)c(F)c2)cc2c(C)ncnc12)c1ncc(C(=O)NO)cn1 | 39 | 2.6 | 72 | –
8 | COc1ncc(-c2cc(OCCCCC(=O)NO)c3ncnc(C)c3c2)cc1NS(=O)(=O)c1ccc(F)cc1F | 350 | 303 | 0.6 | –
9 | COc1ncc(-c2cc(OCCCCNc3ncc(C(=O)NO)cn3)c3ncnc(C)c3c2)cc1F | 9300 | 11 | 41 | –
10 | COc1ccc(-c2cc(OCCCCCCCC(=O)NO)c3ncnc(C)c3c2)cn1 | 800 | 3.7 | 143 | –
11 | COc1ncc(-c2cc(OCCN(C)c3ncc(C(=O)NO)cn3)c3ncnc(C)c3c2)cc1NS(=O)(=O)c1ccc(F)cc1F | 530 | 1.7 | 1.8 | –
12 | COc1ncc(-c2cc(OCCCNc3ncc(C(=O)NO)cn3)c3ncnc(C)c3c2)cc1F | 2100 | 4 | 43 | –
13 | Nc1cc(C(F)(F)F)c(-c2cc(N3CCOCC3)nc(N3CCOCC3)n2)cn1 [BUPARLISIB] | 1300 | – | – | Activity (HCT-116 [3]): 84.7%; Activity (HCT-116 [4]): 5.22%; Activity (HCT-116 [5]): 6.61%; Activity (HCT-116 [6]): 3.46%; Activity (HCT-116 [7]): Active; IC50 (THP-1): 12000 nM; IC50 (K562): 7900 nM; IC50 (MCF7): 5700 nM; IC50 (MDA-MB-453): 370 nM; IC50 (HCT-8): 1700 nM; IC50 (U-87 MG): 4800 nM; IC50 (NCI-H460): 3200 nM; IC50 (NCI-H1299): 3600 nM; IC50 (Capan-2): 42000 nM; IC50 (SW1990): 1300 nM; IC50 (DU-145): 45000 nM; IC50 (HGC-27): 990 nM; IC50 (HepG2): 3200 nM; IC50 (Huh-7): 2000 nM; IC50 (Bel-7402): 13000 nM
14 | COc1ccc(-c2cc(OCCCCCCC(=O)NO)c3ncnc(C)c3c2)cn1 | 140 | 1.3 | 102 | Ratio IC50 (HCT-116 [8]): 10
15 | COc1ccc(-c2cc(OCCN(c3ncc(C(=O)NO)cn3)C(C)C)c3ncnc(C)c3c2)cn1 | 39 | 1.6 | 82 | –
16 | COc1ncc(-c2cc(OCCCCCCCCC(=O)NO)c3ncnc(C)c3c2)cc1NS(C)(=O)=O | 11000 | 4.9 | 4 | –
17 | COc1ccc(-c2cc(OCCCN(C)c3ncc(C(=O)NO)cn3)c3ncnc(C)c3c2)cn1 | 100 | 2.5 | 213 | –
18 | COc1ncc(-c2cc(OCCCCCC(=O)NO)c3ncnc(C)c3c2)cc1NS(=O)(=O)c1ccc(F)cc1F | 540 | 39 | 0.66 | –
